Test results reported in ChEMBL document CHEMBL1921796, “Synthesis of 6-(het) ary Xylocydine analogues and evaluating their inhibitory activities of CDK1 and CDK2 in vitro” (Bioorg Med Chem, 2011).
pIC50: −log10 of the molar value.

Legend:
[1] = molecular target: Cyclin-dependent kinase 2/cyclin A (Homo sapiens, UniProt P24941+P20248+P78396); assay: (§1) Inhibition of CDK2/Cyclin A2 in human HeLa cell extracts using histone H1 as substrate preincubated for 30 mins before substrate addition measured after 15 mins by autoradiography; format: protein-complex assay; conditions: hela
Summary of the method: (§2)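 CDK2 immunoprecipitated (6 h, 4 °C) from 200 µg extract of HeLa cells seeded 24 h and then given 50 µg/ml etoposide in DMEM with 5% newborn calf serum for 12 h. After washing, kinase preincubated 30 min with 0–200 µM inhibitor.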

[2] = molecular target: Cyclin-dependent kinase 1/cyclin B1 (Homo sapiens, UniProt P06493+P14635); assay: (§3) Inhibition of CDK1/Cyclin B in human HeLa cell extracts using histone H1 as substrate preincubated for 30 mins before substrate addition measured after 15 mins by autoradiography; format: protein-complex assay; conditions: hela
Summary of the method: (§4)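 HeLa cells seeded for 24 h, then given 80 nM paclitaxel in DMEM with 5% newborn calf serum for 12 h. 200 µg extract immunoprecipitated with anti-CDK1 antibody, 6 h at 4 °C, and washed.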

[3] = molecular target: Cyclin-dependent kinase 2/cyclin A (Homo sapiens, UniProt P24941); assay: as §1; format: protein-complex assay; summary of the method: as §2
[4] = system: HeLa; assay: Cell cycle arrest in human HeLa cells assessed as accumulation at G2 phase at 12.5 uM after 72 hrs by DAPI staining-based FACS analysis (reference value: 13.73%); format: functional
[5] = system: HeLa; assay: Cell cycle arrest in human HeLa cells assessed as accumulation at G2 phase at 6.25 uM after 72 hrs by DAPI staining-based FACS analysis (reference value: 13.73%); format: functional
[6] = system: HeLa; assay: Cell cycle arrest in human HeLa cells assessed as accumulation at G1/S phase at 6.25 uM after 72 hrs by DAPI staining-based FACS analysis (reference value: 86.27%); format: functional
[7] = system: HeLa; assay: Cell cycle arrest in human HeLa cells assessed as accumulation at G1/S phase at 12.5 uM after 72 hrs by DAPI staining-based FACS analysis (reference value: 86.27%); format: functional
[8] = molecular target: Cyclin-dependent kinase 1/cyclin B1 (Homo sapiens, UniProt P06493); assay: as §3; format: protein-complex assay; summary of the method: as §4
Sequence of Cyclin-dependent kinase 1/cyclin B1 (Homo sapiens, UniProt P06493) (P06493 whole entry): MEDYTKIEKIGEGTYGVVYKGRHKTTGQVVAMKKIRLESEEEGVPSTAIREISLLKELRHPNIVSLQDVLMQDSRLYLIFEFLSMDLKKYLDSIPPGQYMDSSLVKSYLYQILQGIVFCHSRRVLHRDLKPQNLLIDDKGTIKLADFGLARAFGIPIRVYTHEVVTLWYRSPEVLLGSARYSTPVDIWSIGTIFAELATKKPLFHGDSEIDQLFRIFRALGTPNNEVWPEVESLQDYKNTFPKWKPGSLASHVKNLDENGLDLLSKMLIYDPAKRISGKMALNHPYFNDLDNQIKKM
Sequence of Cyclin-dependent kinase 1/cyclin B1 (Homo sapiens, UniProt P06493) (P14635 whole entry, further chain): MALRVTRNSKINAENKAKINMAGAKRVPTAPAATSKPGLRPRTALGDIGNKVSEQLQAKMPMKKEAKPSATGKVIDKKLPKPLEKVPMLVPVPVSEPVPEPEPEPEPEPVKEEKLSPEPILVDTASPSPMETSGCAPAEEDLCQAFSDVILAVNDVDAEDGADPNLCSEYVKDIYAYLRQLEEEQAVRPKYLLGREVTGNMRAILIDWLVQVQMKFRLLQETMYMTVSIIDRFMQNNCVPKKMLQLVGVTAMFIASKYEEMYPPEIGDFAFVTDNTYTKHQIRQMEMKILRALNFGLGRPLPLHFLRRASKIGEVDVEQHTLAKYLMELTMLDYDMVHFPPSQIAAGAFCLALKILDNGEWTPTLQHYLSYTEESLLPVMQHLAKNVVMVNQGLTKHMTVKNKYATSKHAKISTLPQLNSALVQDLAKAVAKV

Sequence of Cyclin-dependent kinase 1/cyclin B1 (Homo sapiens, UniProt P06493+P14635) (P06493 whole entry): as the sequence (P06493 whole entry) above
Sequence of Cyclin-dependent kinase 1/cyclin B1 (Homo sapiens, UniProt P06493+P14635) (P14635 whole entry): as the sequence (P14635 whole entry, further chain) above

Row | SMILES | IC50 [1] | IC50 [2] | further results
1 | N#Cc1c(-c2cccc(Br)c2)n([C@H]2O[C@@H](CO)[C@@H](O)[C@@H]2O)c2ncnc(N)c12 | Not Active | Not Active | 
2 | NC(=O)c1c(-c2ccc(Br)s2)n([C@H]2O[C@@H](CO)[C@@H](O)[C@@H]2O)c2ncnc(N)c12 | Not Active | Not Active | 
3 | COc1cccc(-c2c(C#N)c3c(N)ncnc3n2[C@H]2O[C@@H](CO)[C@@H](O)[C@@H]2O)c1 | Not Active | Not Active | 
4 | NC(=O)c1c(-c2ccco2)n([C@H]2O[C@@H](CO)[C@@H](O)[C@@H]2O)c2ncnc(N)c12 | Not Active | Not Active | 
5 | N#Cc1c(-c2ccc(Br)cc2)n([C@H]2O[C@@H](CO)[C@@H](O)[C@@H]2O)c2ncnc(N)c12 | Not Active | Not Active | 
6 | Cc1ccc(-c2c(C(N)=O)c3c(N)ncnc3n2[C@H]2O[C@@H](CO)[C@@H](O)[C@@H]2O)cc1 | Not Active | Not Active | 
7 | Cc1ccc(-c2c(C#N)c3c(N)ncnc3n2[C@H]2O[C@@H](CO)[C@@H](O)[C@@H]2O)cc1 | Not Active | Not Active | 
8 | NC(=O)c1c(-c2cccc(Br)c2)n([C@H]2O[C@@H](CO)[C@@H](O)[C@@H]2O)c2ncnc(N)c12 | Not Active | Not Active | 
9 | N#Cc1c(Br)n([C@H]2O[C@@H](CO)[C@@H](O)[C@@H]2O)c2ncnc(N)c12 | Not Active | Not Active | 
10 | COc1cccc(-c2c(C(N)=O)c3c(N)ncnc3n2[C@H]2O[C@@H](CO)[C@@H](O)[C@@H]2O)c1 | Not Active | Not Active | 
11 | N#Cc1c(-c2ccc(Br)s2)n([C@H]2O[C@@H](CO)[C@@H](O)[C@@H]2O)c2ncnc(N)c12 |  |  | pIC50 [3]: 4.26; Activity [4]: 0.22%; Activity [5]: 13.17%; Activity [6]: 86.83%; Activity [7]: 99.79%; pIC50 [8]: < 4.00
12 | N#Cc1c(-c2ccco2)n([C@H]2O[C@@H](CO)[C@@H](O)[C@@H]2O)c2ncnc(N)c12 |  |  | pIC50 [3]: 5.32; Activity [4]: 7.26%; Activity [5]: 14.87%; Activity [6]: 85.13%; Activity [7]: 92.74%; pIC50 [8]: < 4.00
13 | NC(=O)c1c(Br)n([C@H]2O[C@@H](CO)[C@@H](O)[C@@H]2O)c2ncnc(N)c12 [XYLOCYDINE] |  |  | pIC50 [3]: 7.21; pIC50 [8]: 8.85
14 | N#Cc1c(-c2ccc[nH]2)n([C@H]2O[C@@H](CO)[C@@H](O)[C@@H]2O)c2ncnc(N)c12 | Not Active | Not Active | 
15 | NC(=O)c1c(-c2cccs2)n([C@H]2O[C@@H](CO)[C@@H](O)[C@@H]2O)c2ncnc(N)c12 | Not Active | Not Active | 
16 | CC(C)(C)c1ccc(-c2c(C(N)=O)c3c(N)ncnc3n2[C@H]2O[C@@H](CO)[C@@H](O)[C@@H]2O)cc1 | Not Active | Not Active | 
17 | N#Cc1c(-c2cccs2)n([C@H]2O[C@@H](CO)[C@@H](O)[C@@H]2O)c2ncnc(N)c12 |  |  | pIC50 [3]: 5.34; Activity [4]: 0.13%; Activity [5]: 3.7%; Activity [6]: 96.3%; Activity [7]: 99.87%; pIC50 [8]: < 4.00
18 | COc1ccc(-c2c(C#N)c3c(N)ncnc3n2[C@H]2O[C@@H](CO)[C@@H](O)[C@@H]2O)cc1 | Not Active | Not Active | 
19 | COc1ccc(-c2c(C(N)=O)c3c(N)ncnc3n2[C@H]2O[C@@H](CO)[C@@H](O)[C@@H]2O)cc1 | Not Active | Not Active | 
20 | NC(=O)c1c(-c2ccc[nH]2)n([C@H]2O[C@@H](CO)[C@@H](O)[C@@H]2O)c2ncnc(N)c12 | Not Active | Not Active | 
21 | NC(=O)c1c(-c2ccc(Br)cc2)n([C@H]2O[C@@H](CO)[C@@H](O)[C@@H]2O)c2ncnc(N)c12 | Not Active | Not Active | 
22 | CC(C)(C)c1ccc(-c2c(C#N)c3c(N)ncnc3n2[C@H]2O[C@@H](CO)[C@@H](O)[C@@H]2O)cc1 | Not Active | Not Active | 
